Screening data deposited in PubChem BioAssay by several laboratories.
Only some compounds are listed: those with a hit (about 3.2% of all), similar ones and a draw of the others.
UBC13 inh: inhibitors of human UBC13 polyubiquitin chain formation; 0.47% of 330,000 active; inhibition, % at 20 µM; P61088; TR-FRET; in the data active means inhibition above about 45%, passing the limit was not always enough; inconclusive means no clear call, values can overlap the other calls
MEKK2 mut-MEK5: signal of MEK5 binding to mutant human MEKK2 PB1 domain | bead flow cytometry, Alexa488-MEK5 binding to MEKK2 mutant | percent response, % at 10 µM | 0.35% of 290,000 active | AID 1530; in the data active means percent response above about 24%, passing the limit was not always enough
MEKK2 WT-MEK5: raises or lowers MEK5 binding to wildtype human MEKK2 PB1 domain. bead flow cytometry, Alexa488-MEK5 binding to MEKK2 WT; actives lie on both sides. binding response (% of control), % at 10 µM. 1.1% of 290,000 active. AID 1531; in the data active means binding response below about 67% or above about 130%; inconclusive means no clear call, values can overlap the other calls; inactive means in between
MEKK3 PB1 HTS: raises or lowers MEK5 binding to the human MEKK3 PB1 domain. Q99759. bead-based flow cytometry, Alexa488-MEK5 binding to MEKK3; actives lie on both sides; 0 = blocked by unlabeled MEK5, 100 = vehicle. binding response (% of control), % at 10 µM. 1.4% of 290,000 active;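 active means binding response more than 3 SD above or below the average of its plate-row segment, actives on both sides; inconclusive means wells at one plate position flagged as instrument error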;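 further: Alexa488 bead fluorescence after subtracting the streptavidin-only scavenger bead signal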
Target sequence (Q99759 whole entry, looked up, the tested form may be a part): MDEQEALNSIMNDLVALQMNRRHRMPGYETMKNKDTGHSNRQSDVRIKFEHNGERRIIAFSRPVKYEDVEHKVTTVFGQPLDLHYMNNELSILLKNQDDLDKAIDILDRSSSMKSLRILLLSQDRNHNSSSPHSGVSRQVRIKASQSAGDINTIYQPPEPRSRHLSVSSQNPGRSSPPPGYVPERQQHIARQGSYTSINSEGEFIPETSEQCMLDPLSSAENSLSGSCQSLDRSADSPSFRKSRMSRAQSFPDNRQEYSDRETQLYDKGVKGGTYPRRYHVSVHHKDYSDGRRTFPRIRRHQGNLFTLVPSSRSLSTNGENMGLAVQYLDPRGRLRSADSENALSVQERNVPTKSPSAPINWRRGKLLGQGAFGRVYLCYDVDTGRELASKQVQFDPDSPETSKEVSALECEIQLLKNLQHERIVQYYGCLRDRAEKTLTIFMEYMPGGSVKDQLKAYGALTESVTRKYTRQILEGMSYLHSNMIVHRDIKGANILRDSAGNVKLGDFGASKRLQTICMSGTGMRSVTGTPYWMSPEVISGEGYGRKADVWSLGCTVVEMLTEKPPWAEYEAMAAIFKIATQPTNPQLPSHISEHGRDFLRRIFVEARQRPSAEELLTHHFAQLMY
Apaf1 inhib: human Apaf-1 inhibition. inhibition, % at 20 µM. reconstituted apoptosome caspase-3 activity, DEVD-Rh110 fluorescence. O14727. 0.71% of 330,000 active; active means inhibition of at least 40% at 20 µM;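 further: plate controls were DMSO wells for no effect and DEVD-CHO caspase inhibitor wells for full effect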
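Material: reconstituted apoptosome with Apaf-1, cytochrome c, caspase-9, procaspase-3, dATP; medium: pH 7.5 Hepes buffer with CHAPS, BSA, DTT; also added: cytochrome c and DEVD-Rh110 substrate; timing: 30 min plus 50 min, RT; signal: Rh110 fluorescence intensity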
DSG3 Ab inh: human desmoglein-3 autoantibody binding inhibition; DSG3-coupled beads, scFv-anti-DSG3-GFP binding, flow cytometry; stronger effect = lower value; binding (percent of control), % at 10 µM; 0.48% of 310,000 active;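 active means binding more than 3 SD below its plate's average and above zero; inconclusive means below that plate limit but binding exactly zero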;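 further: hits lower antibody fragment binding to DSG3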
Casp3 counter: caspase-3 inhibition (UBC13 counter-screen); shares compounds with UBC13 inh; Recombinant caspase-3, Caspase-Glo 3/7 luminescence, 60 min; inhibition, % at 20 µM; 4% of 1,400 active;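 active means mean inhibition across replicates above about 26%, limit read from the data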;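 further: plate controls were DMSO with caspase-3 for no effect and DMSO wells lacking enzyme for full effect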
UBC13 conf: confirmation of human UBC13 polyubiquitin inhibitors | shares compounds with UBC13 inh | UBC13 polyubiquitination, TR-FRET, biochemical | inhibition, % at 10 µM | 68% of 1,400 active | AID 488859; in the data active means inhibition above about 45%; inconclusive means no clear call, values can overlap the other calls
* = called active by the depositor; ? = inconclusive; / = no result shown.

SMILES | UBC13 inh | MEKK2 mut-MEK5 | MEKK2 WT-MEK5 | MEKK3 PB1 HTS | Apaf1 inhib | DSG3 Ab inh | Casp3 counter | UBC13 conf
CCCCN(CC)CCCNC(=O)c1cc2c(=O)n(CC)c3ccccc3c2s1 | 50* | 8 | 122 | 107 | 5 | 90 | 4 | 62*
CN1CCN(c2ccc(-c3cccc(NC(=O)COc4ccc(Cl)cc4)c3)nn2)CC1 | 10 | / | / | / | 36 | 100 | / | /
COc1ccc(C(=O)N2CCC(C(=O)Nc3ccc4c(c3)OCO4)CC2)cc1 | -5 | -1 | 104 | 101 | -6 | 101 | / | /
O=C(Cc1ccc(-c2ccccc2)cc1)Nc1ncccc1O | -2 | -2 | 97 | 102 | 9 | 106 | / | /
COc1ccc2nc(-c3ccco3)c(-c3ccco3)nc2c1 | 7 | -8 | 86 | 87 | 39 | 91 | / | /
CC(=O)Nc1sc2c(c1-c1nc3ccccc3s1)CCN(C(C)C)C2 | 60* | 12 | 121 | 104 | 30 | 130 | 5 | 18
CCN(C(=O)COC(=O)c1cc(-c2ccccc2)nc2c1c(C)nn2-c1ccccc1)C1CCS(=O)(=O)C1 (stereo unspecified) | 52* | -2 | 94 | 96 | 19 | / | -3 | ?
CC(C)N1CC2(CC(c3ccccc3C(F)(F)F)=NO2)CN1C(=O)c1ccco1 (stereo unspecified) | / | / | / | / | / | 104 | / | /
CC1(C)Cc2c(c(N3CCOCC3)nc3sc4c(=O)[nH]cnc4c23)CS1 | 50* | 0 | 94 | 93 | 11 | 89 | -2 | 54*
Oc1ccc(C[C@H]2CNCCN2CCC23CC4CC(CC(C4)C2)C3)cc1 | 38 | / | / | / | 24 | 101 | / | /
NCCCn1c(C(=O)c2cc(Cl)c(N)c(Cl)c2)c2ccccc2[n+]1[O-] | 97* | / | / | / | 6 | 101 | 1 | 100*
O=C(O)c1cccc(NC(=S)N/N=C/c2cccc(O)c2)c1 | 0 | -3 | 94 | 95 | -3 | 100 | / | /
Cc1ccc2nc(N=C(N)N)nc(C)c2c1 | -9 | -7 | 93 | 82 | -10 | 107 | / | /
CCOC(=O)c1c(CN2CCCCC2)oc2ccc(O)cc12 | 53* | 15 | 101 | 99 | -5 | 101 | 0 | 54*
Cn1c(=O)c2c(ncn2Cc2ccccc2)n(C)c1=O | 50* | 2 | 100 | 98 | -9 | 102 | -2 | 30
O=C(CSc1ncc(-c2ccc(F)cc2)n1Cc1ccco1)Nc1nccs1 | -4 | 1 | 97 | 98 | 35 | 97 | / | /
Cc1ccc(S(=O)(=O)CC(=O)N2CC(C)OC(C)C2)cc1 (stereo unspecified) | -6 | 1 | 98 | 102 | 7 | 92 | / | /
COc1ccccc1NC(=O)COc1ccc(C(=O)NCc2ccccc2)cc1OC | 70* | / | / | / | 12 | 96 | -3 | 75*
CCn1c(=O)c2cc(C(=O)NCCCOC)sc2c2ccccc21 | 22 | 2 | 107 | 102 | 6 | 88 | / | /
COc1ccc(C(=O)NC2=NCCS2)cc1S(=O)(=O)N1CCOCC1 | / | / | / | / | / | 110 | / | /
Cc1sc2nc(C(C)Nc3ccccc3N3CCOCC3)[nH]c(=O)c2c1C (stereo unspecified) | 74* | 4 | 99 | 99 | 2 | / | -1 | 87*
O=c1c(Cl)c(NCCCO)cnn1-c1nc2ccccc2[nH]1 | 91* | 2 | 96 | 98 | -20 | 110 | 93* | 110*
CCc1noc(C)c1C(=O)OC(C)C(=O)Nc1cc([N+](=O)[O-])ccc1OC (stereo unspecified) | 2 | / | / | / | 6 | 111 | / | /
CC(=O)Nc1ccc2c(c1)C(=O)N(c1cccc(C)c1)C2=O | 46* | 2 | 99 | 105 | -12 | 98 | 2 | 40
CC(=NCc1ccco1)c1c(C)[nH]n(-c2nc3ccccc3s2)c1=O | 53* | 0 | 97 | 99 | -13 | 106 | 78* | ?
SMILES | UBC13 inh | MEKK2 mut-MEK5 | MEKK2 WT-MEK5 | MEKK3 PB1 HTS | Apaf1 inhib | DSG3 Ab inh | Casp3 counter | UBC13 conf
Cc1ccc(N(C(=O)c2snc(C(N)=O)c2N)C(C(=O)NCCC(C)C)c2ccco2)cc1 (stereo unspecified) | 74* | -7 | 86 | 95 | 21 | 95 | -2 | 62*
CCc1ccc(Nc2n[n+](-c3ccccc3)c(-c3c(Cl)cccc3Cl)s2)cc1 | 46* | 9 | 133 | 105 | 44* | 101 | -3 | 32
CCN(C(=O)Cc1ccccc1OC)c1nnc(-c2ccncc2)s1 | 1 | 1 | 102 | 103 | 9 | 100 | / | /
Cc1ccc(CNC2CCCCC2)s1 | -2 | 18 | 113 | 111 | -1 | 104 | / | /
CSCCC(NC(=O)c1ccccc1Cl)C(=O)NNC(=O)c1csc(N2CCOCC2)n1 (stereo unspecified) | 50* | / | / | / | 0 | 98 | -2 | 57*
CC(=O)N1CCC(C(=O)Nc2cc(S(=O)(=O)N3CCCCC3)ccc2C)CC1 | / | / | / | / | / | 105 | / | /
COc1ccccc1NC(=O)c1c(N=Cc2c(O)ccc3ccccc23)cnn1C | 58* | -5 | 100 | 105 | 0 | 98 | 0 | 66*
Cc1c(NC(=O)c2cccnc2Cl)c(=O)n(-c2ccccc2)n1C | 3 | 6 | 106 | 104 | 5 | 96 | / | /
S=C(Nc1cccc(Cl)c1)Nc1cccc2cnccc12 | / | 12 | 104 | 99 | / | 98 | / | /
Cc1ccc(C(=O)NNC(=O)c2nn(-c3ccc(F)cc3)ccc2=O)cc1 | 77* | -5 | 95 | 93 | -8 | / | -6 | 96*
C#CCOCCOCCOCCNc1nc(N2CCN(C(=O)[C@H](CCCN=C(N)N)n3cc(C(N)[C@H](C)CC)nn3)CC2)nc(N2CCN(C(=O)[C@H](CCCN=C(N)N)n3cc(C(N)[C@@H](C)CC)nn3)CC2)n1 (stereo partly specified) | 74* | / | / | / | 36 | 108 | -1 | 56*
CC(C)C(=O)Nc1ccc2nn(-c3ccccc3)nc2c1 | 48* | 0 | 108 | 110 | -2 | 116 | 49* | 32
NS(=O)(=O)c1ccc(CNC(=O)c2ccc3c(=O)n4c(nc3c2)CCC4)cc1 | 6 | / | / | / | -2 | 105 | / | /
C#CCOCCOCCOCCNc1nc(N2CCOCC2)nc(N2CCN(C(=O)[C@H](CCCCN)n3cc([C@@H](N)C(C)CC)nn3)CC2)n1 (stereo partly specified) | 23 | 5 | 112 | 99 | 2 | 98 | / | /
CC(C)(C)OC(=O)[C@H](CCCCN)NC(=O)c1[nH]cnc1C(=O)N[C@@H](Cc1ccccc1)C(=O)OCc1ccccc1 | 72* | / | / | / | 65* | 100 | 2 | 69*
NC(=O)N1c2ccccc2C=Cc2ccccc21 | 2 | -2 | 103 | 94 | 1 | 102 | / | /
